From ChEMBL document CHEMBL2440062, “New nucleotide-competitive non-nucleoside inhibitors of terminal deoxynucleotidyl transferase: discovery, characterization, and crystal structure in complex with the target” (J Med Chem, 2013)
pIC50, pKi: −log10 of the molar value. The source made the active and inactive calls. No cut-off for these calls is given here.

test system: HeLa; assay: Downregulation of cyclin E protein expression in TdT-deficient human HeLa cells at 30 uM by Western blot analysis; assay type: ADME, cell-based
Procedure, shortened: (§1)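 1 × 10^6 cells were incubated with or without compound, then lysed in cold buffer (50 mM Tris, 150 mM NaCl, 10 mM EDTA, 1% Triton) with protease inhibitors. Equal protein was run on 8–12% SDS-PAGE and blotted to nitrocellulose. Membranes were probed overnight at 4 °C with antibodies to cyclin E2, cyclin A, p53 or caspase 3, detected by HRP/ECL, and normalized to actin by densitometry.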

Row | Compound | Activity
1 | CCCCn1cc(/C=C/C(=O)CC(=O)C(=O)O)c2ccccc21 | Toxic

test system: MOLT-4; assay: Downregulation of cyclin E protein expression in human MOLT4 cells overexpressing TdT at 30 uM by Western blot analysis; assay type: functional, cell-based; procedure, shortened: as §1

Row | Compound | Activity
2 | CCCCn1cc(/C=C/C(=O)CC(=O)C(=O)O)c2ccccc21 | Active

test system: HeLa; assay: Cell cycle arrest in TdT-deficient human HeLa cells assessed as decrease of cells in G2 phase at 30 uM after 24 hrs by propidium iodide staining-based FACS flow cytometric analysis relative to vehicle-treated control; assay type: ADME; design: scale not given: the % may be the effect or the level left
Procedure, shortened: (§2)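 Cells at 2.5 × 10^5 cells/mL were treated 24 h with compound or vehicle. They were washed in PBS, trypsinized, and stained 30 min at 4 °C in the dark with 0.1% sodium citrate, 0.1% Triton X-100 and propidium iodide. Analysis was by FACScan flow cytometry, giving the percentage of cells in G0/G1, S and G2/M.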

Row | Compound | Activity [%]
3 | CCCCn1cc(/C=C/C(=O)CC(=O)C(=O)O)c2ccccc21 | 10

test system: HeLa; assay: Cell cycle arrest in TdT-deficient human HeLa cells assessed as accumulation at G1 phase at 30 uM after 24 hrs by propidium iodide staining-based FACS flow cytometric analysis relative to vehicle-treated control; assay type: ADME; procedure, shortened: as §2

Row | Compound | Activity [%]
4 | CCCCn1cc(/C=C/C(=O)CC(=O)C(=O)O)c2ccccc21 | 20

test system: HeLa; assay: Cytotoxicity against TdT-deficient human HeLa cells assessed as growth inhibition after 24 to 48 hrs by MTT assay; assay type: cell-based
Procedure, shortened: (§3)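 MOLT-4 cells were grown in RPMI-1640 and HeLa cells in DMEM, with 10% FCS at 37 °C. Cells were seeded at 10^5 per well, given 24 h to attach, then exposed to compounds (0.1–100 range) for 24 or 48 h. MTT at 1 mg/mL was added for 2 h at 37 °C, formazan was dissolved in DMSO, and absorbance read at 550 nm versus 0.5% DMSO vehicle. IC50 was obtained by regression, in triplicate.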

Row | Compound | pIC50
5 | O=C(/C=C/c1cc(C(=O)c2ccccc2F)c[nH]1)CC(=O)C(=O)O | < 4.40
6 | CCCCn1cc(/C=C/C(=O)CC(=O)C(=O)O)c2ccccc21 | 4.52

test system: MOLT-4; assay: Cytotoxicity against human MOLT4 cells overexpressing TdT assessed as growth inhibition after 24 to 48 hrs by MTT assay; assay type: functional, cell-based; procedure, shortened: as §3

Row | Compound | pIC50
7 | O=C(/C=C/c1cc(C(=O)c2ccccc2F)c[nH]1)CC(=O)C(=O)O | 4.70
8 | CCCCn1cc(/C=C/C(=O)CC(=O)C(=O)O)c2ccccc21 | 4.52

species: Homo sapiens; assay: Binding affinity to human TdT/DNA/dNTP ternary complex
Procedure, shortened: (§4)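 Association (kon) and dissociation (koff) rates measured for binding to binary enzyme–DNA and ternary enzyme–DNA–dNTP complexes of TdT.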

Row | Compound | inhibition
9 | O=C(/C=C/c1cc(C(=O)c2ccccc2F)c[nH]1)CC(=O)C(=O)O | inactive

species: Homo sapiens; assay: Binding affinity to human TdT/DNA binary complex; procedure, shortened: as §4

Row | Compound | inhibition
10 | O=C(/C=C/c1cc(C(=O)c2ccccc2F)c[nH]1)CC(=O)C(=O)O | Active

target: T1, DNA nucleotidylexotransferase (Homo sapiens, UniProt P04053); assay: Non-competitive inhibition of human TdT using 3'-OH as substrate
T1 sequence (P04053 whole entry): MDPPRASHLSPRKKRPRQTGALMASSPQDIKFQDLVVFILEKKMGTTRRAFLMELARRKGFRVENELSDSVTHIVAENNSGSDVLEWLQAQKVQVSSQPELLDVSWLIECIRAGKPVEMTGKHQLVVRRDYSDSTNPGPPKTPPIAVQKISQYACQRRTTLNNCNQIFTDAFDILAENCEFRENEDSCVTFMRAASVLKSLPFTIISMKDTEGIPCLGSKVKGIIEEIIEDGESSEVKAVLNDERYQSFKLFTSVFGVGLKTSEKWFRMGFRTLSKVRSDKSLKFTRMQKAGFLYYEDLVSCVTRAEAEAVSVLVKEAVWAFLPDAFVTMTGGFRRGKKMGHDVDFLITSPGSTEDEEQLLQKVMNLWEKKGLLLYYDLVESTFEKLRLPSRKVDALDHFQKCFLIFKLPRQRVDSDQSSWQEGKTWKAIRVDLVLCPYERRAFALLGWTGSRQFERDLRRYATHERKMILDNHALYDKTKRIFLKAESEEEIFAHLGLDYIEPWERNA

Row | Compound | pKi
11 | O=C(/C=C/c1cc(C(=O)c2ccccc2F)c[nH]1)CC(=O)C(=O)O | 6.40

target: T1, DNA nucleotidylexotransferase; assay: Competitive inhibition of human TdT using TTP as substrate
Procedure, shortened: (§5)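 TdT was from Trevigen. TCA-precipitated radioactivity was counted. ID50 came from dose–response fitting. For kinetics, DNA or dNTP was varied at increasing inhibitor, and Ki was obtained via Cheng–Prusoff for a competitive model.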

Row | Compound | pKi
12 | O=C(/C=C/c1cc(C(=O)c2ccccc2F)c[nH]1)CC(=O)C(=O)O | 6.30

target: DNA polymerase beta (Homo sapiens, UniProt P06746); assay: Inhibition of human recombinant DNA polymerase beta

Row | Compound | pIC50
13 | O=C(/C=C/c1cc(C(=O)c2ccccc2F)c[nH]1)CC(=O)C(=O)O | < 4.40
14 | CCCCn1cc(/C=C/C(=O)CC(=O)C(=O)O)c2ccccc21 | < 4.40

target: T2, DNA polymerase lambda (Homo sapiens) (UniProt Q9UGP5); assay: Inhibition of human recombinant full length DNA polymerase lambda TdT-like activity using [3H]dNTP as substrate after 10 mins by scintillation counting analysis
T2 sequence (whole entry): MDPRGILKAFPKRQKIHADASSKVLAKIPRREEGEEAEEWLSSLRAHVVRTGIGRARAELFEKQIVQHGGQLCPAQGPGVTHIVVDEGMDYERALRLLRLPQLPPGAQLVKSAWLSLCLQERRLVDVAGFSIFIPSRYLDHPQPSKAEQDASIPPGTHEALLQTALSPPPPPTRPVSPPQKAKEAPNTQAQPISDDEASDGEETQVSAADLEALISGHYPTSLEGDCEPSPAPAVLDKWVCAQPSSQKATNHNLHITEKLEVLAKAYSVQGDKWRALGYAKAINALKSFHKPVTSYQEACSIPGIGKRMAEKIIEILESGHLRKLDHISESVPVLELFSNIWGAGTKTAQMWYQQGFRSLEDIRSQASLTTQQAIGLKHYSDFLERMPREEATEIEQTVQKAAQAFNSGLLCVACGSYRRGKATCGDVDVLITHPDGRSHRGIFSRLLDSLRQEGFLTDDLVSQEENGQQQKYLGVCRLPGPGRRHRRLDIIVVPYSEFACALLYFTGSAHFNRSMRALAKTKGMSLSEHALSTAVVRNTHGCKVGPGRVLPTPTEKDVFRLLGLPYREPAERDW
Procedure, shortened: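 Full-length recombinant human pol λ (>90% pure) was tested for template-independent activity. Acid-insoluble radioactivity was counted, and ID50 came from dose–response fitting.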

Row | Compound | ID50 [µM]
15 | O=C(/C=C/c1cc(C(=O)c2ccccc2F)c[nH]1)CC(=O)C(=O)O | 27
16 | CCCCn1cc(/C=C/C(=O)CC(=O)C(=O)O)c2ccccc21 | > 40

target: T2, DNA polymerase lambda (Homo sapiens); assay: Inhibition of human recombinant full length DNA polymerase lambda using [3H]dTTP as substrate and 10 poly(dA)/oligo(dT) as template-primer after 15 mins by scintillation counting analysis
Procedure, shortened: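 Recombinant full-length human pol λ at 50 nM was assayed with 0.2 μM poly(dA)/oligo(dT)10:1 (3′-OH ends) and 5 μM [3H]dTTP (5 Ci/mmol). Incubation was 15 min at 37 °C. TCA precipitates were scintillation counted.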

Row | Compound | ID50 [µM]
17 | O=C(/C=C/c1cc(C(=O)c2ccccc2F)c[nH]1)CC(=O)C(=O)O | > 40
18 | CCCCn1cc(/C=C/C(=O)CC(=O)C(=O)O)c2ccccc21 | > 40

target: T1, DNA nucleotidylexotransferase; assay: Inhibition of human recombinant TdT using [3H]dNTP as substrate after 10 mins by scintillation counting analysis; procedure, shortened: as §5

Row | Compound | ID50 [µM]
19 | O=C(/C=C/c1cc(C(=O)c2ccccc2F)c[nH]1)CC(=O)C(=O)O | 1.7
20 | CCCCn1cc(/C=C/C(=O)CC(=O)C(=O)O)c2ccccc21 | 26

test system: MOLT-4; assay: Cell cycle arrest in human MOLT4 cells overexpressing TdT assessed as accumulation at G1 phase at 30 uM after 24 hrs by propidium iodide staining-based FACS flow cytometric analysis relative to vehicle-treated control; assay type: functional; procedure, shortened: as §2

Row | Compound | Activity [%]
21 | CCCCn1cc(/C=C/C(=O)CC(=O)C(=O)O)c2ccccc21 | 20

test system: MOLT-4; assay: Cell cycle arrest in human MOLT4 cells overexpressing TdT assessed as decrease of cells in G2 phase at 30 uM after 24 hrs by propidium iodide staining-based FACS flow cytometric analysis relative to vehicle-treated control; assay type: functional; design: scale not given: the % may be the effect or the level left; procedure, shortened: as §2

Row | Compound | Activity [%]
22 | CCCCn1cc(/C=C/C(=O)CC(=O)C(=O)O)c2ccccc21 | 10
